# Only some compounds are listed: those with a hit (about 3% of all), similar ones and a draw of the others.
# PvdQ inh = blocks Pseudomonas aeruginosa PvdQ acylase activity; purified PvdQ acylase, fluorescence plate reader; inhibition, % at 10 µM; 0.063% of 340,000 active; in the data active = inhibition above about 30%, passing the limit was not always enough; inconclusive = no clear call, values can overlap the other calls;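 also: 0% = vehicle neutral wells and 100% = reference inhibitor wells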
# Glyco luc inh = blocks N-linked glycosylation in D54 reporter cells; D54 ERlucT glycosylation luciferase reporter, 24 h; percent of 100 nM tunicamycin response; reporter increase, % at 12.5 µM; 0.23% of 360,000 active; AID 588692;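 active = mean luciferase reporter signal, scaled so untreated is 0 and the glycosylation-blocking control 100, at or above a set limit in every replicate; inconclusive = mean reaches the limit but not every replicate does; inactive = mean below the limit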;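 also: luciferase carries N-glycosylation sites so blocking glycosylation raises the light; 0% = median of neutral control wells and 100% = median of 100 nM tunicamycin wells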
# CaV13 ICDI inh = Disruptors of the CACNA1D IQ motif to Ca2+-dependent inactivation inhibitor domain association, primary screening, Förster resonance energy transfer in intact living …; AID 743397; HEK cells, CFP/YFP FRET ICDI-IQ, plate reader, 10 min; percent FRET-ratio fall versus neutral wells; 0.098% of 340,000 active; inhibition, % at 12.3 µM;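 active = mean replicate inhibition of at least 30% and at least 1% of replicates passing that level; inconclusive = only one of the two criteria is met; inactive = neither criterion is met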;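 also: 0% = median of the neutral control wells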
# PfHsp90 yeast 2 = inhibits growth of yeast expressing Plasmodium falciparum Hsp90 | S. cerevisiae expressing PfHsp90, BacTiter-Glo ATP, 48 h; yeast lacking PDR1 and PDR3 efflux regulators | inhibition, % at 9.4 µM | 0.32% of 310,000 active;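 active = every replicate shows inhibition above about 80%, whatever the replicate mean, limit read from the data; inconclusive = mean inhibition reaches the set limit but some replicate falls short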;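 also: 0% = DMSO neutral controls and 100% = 20 µM radicicol positive controls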
# HSF-1 act = increases HSF-1 driven luciferase reporter signal; NIH3T3-HGL HSF-1 luciferase reporter, MG132, 8 h; 100% = twice DMSO control signal; activation, % at 9 µM; 1.7% of 300,000 active;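 active = mean replicate activation of at least 50% with a set share of replicates each reaching 50%; inconclusive = only one of those two conditions met; inactive = mean below 50% and too few replicates reaching it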;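 also: 0% = median of the neutral control wells and 100% = twice that signal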
# T cruzi repl = blocks replication of Trypanosoma cruzi. inhibition, % (concentration not given with the values). T. cruzi beta-gal in NIH3T3, luminescence, 90 h. AID 1885. 1.4% of 300,000 active;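 active = mean inhibition across valid replicates above about 55%, limit read from the data; inconclusive = mean below that limit but half or more replicates reach it; inactive = mean below it, under half of replicates reach it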;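 also: signal also drops with host cell toxicity which is not excluded here; 0% = plate median of DMSO wells and 100% = zero luminescence signal; higher percent means less beta-gal luminescence so fewer parasites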
#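 Read-out: Parasite load inhibition, % | Test system: Mouse NIH/3T3 fibroblasts infected with β-gal-expressing T. cruzi Tulahuen C4 | Amount: 5,000 cells/well | Medium: DMEM, 2% fetal bovine serum | Signal: GalScreen β-gal luminescence, detergent lysis, 60 min | Timing: 3 h attach, ≥90 h co-culture | Also added: Tulahuen C4 trypomastigotes, 5000/well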
# Numbers without * were called inactive; u = inconclusive; x = no result given; + = active, no number.
SMILES,PvdQ inh,Glyco luc inh,CaV13 ICDI inh,PfHsp90 yeast 2,HSF-1 act,T cruzi repl
CN(C)c1ccc(C=c2c3ccccc3n3c2cc(-c2ccc(Cl)cc2)[n+]3C)cc1,-14.7,u,-5.3,-9.6,x,x
CSc1nn(CCC#N)c(=O)[nH]c1=O,x,x,-10.1,x,x,x
Cc1ccc(NC(=O)CCC(=O)N/N=C/c2ccc([N+](=O)[O-])o2)cc1C,-9.7,14.7,-6.6,41.7,18.6,60.6*
COc1ccc(CN(C(=O)c2ccc(-c3ccccc3)[nH]2)C(C(=O)NC(C)(C)C)c2ccncc2)cc1 (centres undefined),-0.7,0.9,-3.9,32.9,47.9,58.5*
CC(CCC(C)C(C)(C)C)[C@@H]1CC[C@H]2C3C[C@H](OS(O)(=S)=S)[C@H]4C[C@H](OS(O)(=S)=S)[C@@H](OS(O)(=S)=S)C[C@]4(C)[C@H]3CC[C@]12C (some centres undefined) (tested in a mixture with another compound),-0.7,4.5,x,108.7*,x,x
CCC(C)[C@@H](NC(=O)OC(C)(C)C)c1nnc(S(=O)(=O)Cc2cccc(C)c2)o1 (some centres undefined),14.2,-15.3,-3.1,121.3*,25.5,-25.1
COc1ccc(S(=O)(=O)N2CCCCC2)cc1NC(=O)c1ccco1,-6.8,0.7,-2.3,10.7,-3.1,8.5
CCCCOC(=O)c1ccc(OC(=O)c2cccnc2)cc1,0.2,-0.3,-9.1,31.0,13.5,0.3
CCOC(=O)c1cc(-c2ccccc2)sc1NC(=O)CSc1nnc(N)s1,-12.2,2.6,96.4*,x,-10.6,2.0
CCCC(=O)OC[C@H]1CN(C2CCCC2)S(=O)(=O)c2c(Oc3ccc(C(C)(C)C)cc3)cccc2O1,x,x,-5.8,x,x,x
COc1ccc(N2CCN(C(=O)C(Cc3ccccc3)n3cccc3)CC2)cc1 (centres undefined),-1.2,-2.2,-5.9,11.2,-11.1,-8.6
Cc1ccc(Nc2nc(N)nc(CN3CCCCCC3)n2)c(C)c1,5.1,-0.6,0.1,-18.2,-13.0,8.0
Cc1ccc(S(=O)(=O)N/N=c2\oc3ccccc3cc2C(=O)Nc2cccc(C)c2)cc1,x,x,x,x,58.0*,-6.8
CCOC(=O)C1CCCN(C(=O)c2cccc(S(=O)(=O)N(Cc3ccccc3)c3ccccc3OC)c2)C1 (centres undefined),2.7,-1.5,-2.0,-6.4,16.4,55.7*
Cc1cccc(Nc2nc(N)nc(CCl)n2)c1,-15.1,10.8,-3.9,-5.6,48.3,68.2*
Cc1ccc(-c2cc(-c3ccc(C)cc3O)[nH]n2)cc1,-13.6,-9.5,-2.2,-12.4,70.5*,-3.1
C=CCNC(=S)N/N=C/c1ccc(-c2ccc(Cl)cc2Cl)o1,-3.6,-3.5,-2.0,-8.1,-8.7,59.9*
CC(C)(C)c1ccc(-c2nc3c(C#N)c(-c4ccc5c(c4)OCO5)ccn3n2)cc1,-12.3,-3.9,-3.6,x,6.6,63.9*
CCC(=O)OC1(C)C(=O)C2=COC(c3ccc(OC)cc3)=CC2=C(Br)C1=O (centres undefined),-11.5,2.9,-7.0,112.8*,-3.3,-4.3
CNC(=S)N/N=C/c1ccc(-c2ccc(C(=O)O)cc2)o1,-4.4,-1.2,6.6,58.8,-13.5,u
CCN(CC(=O)Nc1ccc2c(c1)OCCO2)C(=O)C(C)Oc1ccc(F)cc1 (centres undefined),-6.3,1.6,-4.8,0.2,x,x
Cc1c(C(=O)OCC(=O)NCc2ccc3c(c2)OCO3)cccc1[N+](=O)[O-],-4.9,0.8,-4.2,7.2,59.5*,-10.0
Cc1ccc(Oc2ccc(OCC(=O)NC3CCS(=O)(=O)C3)cc2)cc1 (centres undefined),-2.4,-1.9,-7.5,-13.7,53.3*,-12.7
O=C(c1cc(C2CC2)nc2ccccc12)N1N=C(C(F)F)CC1(O)C(F)F (centres undefined),-16.2,-0.1,-4.7,x,17.7,-7.0
CCn1c(O)c(N=NC(=O)c2cccs2)c2ccccc21,-9.8,6.2,-1.0,-0.8,63.3*,23.5
SMILES,PvdQ inh,Glyco luc inh,CaV13 ICDI inh,PfHsp90 yeast 2,HSF-1 act,T cruzi repl
C[C@@H]1CN([C@@H](C)CO)C(=O)c2cc(Br)cnc2O[C@H]1CN(C)C(=O)c1ccccc1F,x,2.5,-11.7,x,x,x
CCCCS(=O)(=O)N1CCN(C(=O)C(=O)c2cccc(C(F)(F)F)c2)CC1,x,x,-10.9,x,x,x
COc1ccc2nc(NC(=O)C3CCCN(S(=O)(=O)c4cccc5nonc45)C3)sc2c1 (centres undefined),2.1,-2.6,x,-2.7,6.7,26.1
CNC(=O)Nc1ccc(C2SCCS2)cc1,5.5,3.8,-4.1,5.3,30.7,9.9
Cc1cc(NCCN2CCOCC2)n2nc(C)c(-c3ccc(Cl)cc3)c2n1,-9.4,2.4,-1.8,-1.4,65.0*,9.9
CCN(Cc1ccccc1)S(=O)(=O)c1ccc(C(=O)Nc2nnc(-c3ccccc3OC)o2)cc1,-12.4,0.2,-4.6,-54.1,-13.2,62.0*
O=C(Nc1cccnc1Cl)c1ccc2c(Cl)c3c(nc2c1)CCC3,4.5,-18.6,-1.8,10.2,23.2,-8.7
Cc1ccc(S(=O)(=O)NCCn2cnc([N+](=O)[O-])n2)cc1,-1.2,-0.4,-6.1,-1.0,-15.6,59.8*
COc1cccc(C(O)c2nc(-c3ccc(F)cc3OC)cs2)c1 (centres undefined),x,-1.1,-4.6,x,x,x
O=C(Nc1ccc(NC(=O)c2ccc([N+](=O)[O-])o2)cc1Cl)c1ccco1,-8.2,18.2,-4.2,-39.0,161.5*,13.0
Cc1ccc(N=Nc2c(N)nn3c(C)cc(C)nc23)cc1,-11.6,4.0,-5.9,-28.0,-1.3,9.0
CCOc1ccc(N2C(=O)C(Cl)=C(Nc3ccccc3O)C2=O)cc1,-4.6,6.4,x,4.4,66.7*,-21.4
C=C1CCC[C@]2(C)C[C@H]3OC(=O)C(CNC(C)(CO)CO)[C@H]3CC12 (some centres undefined),-24.5,-10.1,-21.9,-23.6,73.7*,-34.0
CC(C)c1ccc(S(=O)(=O)c2cn(Cc3ccc(F)cc3)c3cc4c(cc3c2=O)OCO4)cc1,x,x,x,x,-30.9,18.7
Cc1ccc(C2=Nc3ccccc3NC(C)(c3ccc(C)o3)C2)o1 (centres undefined),-10.5,-1.3,-5.4,-14.3,53.0*,9.5
O=C(Nc1ccc(F)cc1)C(CCc1ccccc1)N1CCN(Cc2c(F)cccc2Cl)CC1 (centres undefined),x,x,-8.8,x,x,x
CC1CCN(CCOCCOc2ccc(Cl)cc2Br)CC1,6.2,0.3,-6.6,12.9,-11.6,63.8*
COc1cc(OC)cc(N2C(=O)CC(N3CCC(C(=O)N4CCCCC4)CC3)C2=O)c1 (centres undefined),-5.1,0.4,x,82.2*,6.1,-8.2
Cc1ccc(-c2cc(-c3ccc4c(c3)OCO4)c(C#N)c(N)n2)o1,-16.1,3.9,x,x,12.2,15.4
